From ChEMBL document CHEMBL3232808, “Synthesis, biological evaluation, and structure-activity relationships of potent noncovalent and nonpeptidic cruzain inhibitors as anti-Trypanosoma cruzi agents” (J Med Chem, 2014)

How the values were obtained:
[1] = biological target: Cruzipain (Trypanosoma cruzi) (UniProt P25779); assay: Inhibition of Trypanosoma cruzi cruzaine expressed in Escherichia coli SG13009 using Z-FR-AMC as substrate at 100 uM after 5 mins
Cruzipain [2] = biological target: T1, Cruzipain (Trypanosoma cruzi, UniProt P25779); assay: Inhibition of Trypanosoma cruzi cruzaine expressed in Escherichia coli SG13009 using Z-FR-AMC as substrate after 5 mins
T1 sequence (P25779 whole entry): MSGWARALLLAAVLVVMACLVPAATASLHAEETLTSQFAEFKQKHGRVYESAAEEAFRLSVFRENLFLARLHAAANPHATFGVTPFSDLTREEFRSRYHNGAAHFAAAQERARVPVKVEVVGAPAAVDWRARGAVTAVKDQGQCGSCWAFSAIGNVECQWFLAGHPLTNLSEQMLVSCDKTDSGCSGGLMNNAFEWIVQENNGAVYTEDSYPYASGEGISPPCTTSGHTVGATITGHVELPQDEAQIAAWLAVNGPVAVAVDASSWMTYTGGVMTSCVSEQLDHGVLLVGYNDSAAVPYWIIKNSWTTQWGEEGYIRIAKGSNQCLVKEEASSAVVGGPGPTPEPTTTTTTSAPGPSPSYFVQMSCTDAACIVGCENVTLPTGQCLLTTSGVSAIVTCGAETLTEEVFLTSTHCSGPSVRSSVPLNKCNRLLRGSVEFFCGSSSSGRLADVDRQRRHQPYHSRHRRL

Trypanosoma cruzi [3] = assay: Antitrypanosomal activity against amastigote stage of lacZ expressing Trypanosoma cruzi Tulahuen after 72 hrs; format: functional, organism-based
Method in brief: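 Human fibroblasts seeded 2×10^3/well in RPMI 1640 without phenol red, overnight; β-galactosidase-expressing trypomastigotes added 1.0×10^4/well. After 24 h, compounds (DMSO stocks diluted in medium) added in serial dilutions 300 to 0.4 μM, triplicate; 72 h incubation. CPRG with Nonidet P-40 (0.1% final) added, absorbance 570 nm; IC50 from curve fitting; benznidazole positive, untreated negative controls; ≥3 experiments.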

Trypanosoma cruzi [4] = assay: Ratio of benznidazole IC50 to compound IC50 for amastigote stage of lacZ expressing Trypanosoma cruzi Tulahuen; format: functional
Method in brief: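 Human fibroblasts (2×10^3/well) were seeded overnight in phenol-red-free RPMI 1640, then infected with β-galactosidase-expressing Tulahuen trypomastigotes (1.0×10^4/well). After 24 h, compounds (DMSO stocks) were added as serial dilutions from 300 to 0.4 μM, each in triplicate. After 72 h, CPRG with 0.1% Nonidet P-40 was added and A570 read. Benznidazole was run alongside as standard. IC50s are means of ≥3 experiments.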

Mus musculus [5] = assay: Acute toxicity in BALB/c mouse at 20, 30, 50 and 50 mg/kg, ip administered at 0, 2, 4, 6 hrs respectively and measured after last dose; format: organism-based; design: dose 50 mg/kg, route intraperitoneal; details: in vivo
Method in brief: (§1)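 One female BALB/c mouse (18–20 g) per compound. Stock diluted to 5 mg/mL in sterile distilled water, given ip as cumulative doses over 6 h (20, 30, 50, 50 mg/kg at 0, 2, 4, 6 h; total 150 mg/kg). Mice observed 48 h for acute toxicity signs (chill, thirst) or death, then euthanized.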

Mus musculus [6] = assay: Acute toxicity in BALB/c mouse at 20, 30, 50 and 50 mg/kg, ip administered at 0, 2, 4, 6 hrs respectively and measured after 24 hrs post last dose; format: organism-based; design: dose 50 mg/kg, route intraperitoneal; details: in vivo
Mus musculus [7] = assay: Acute toxicity in BALB/c mouse assessed as mortality incidence at 20, 30, 50 and 50 mg/kg, ip administered at 0, 2, 4, 6 hrs respectively and measured after 48 hrs post last dose; format: organism-based; design: dose 50 mg/kg, route intraperitoneal; details: in vivo; method in brief: as §1
Cruzipain [8] = biological target: T1, Cruzipain; assay: Competitive inhibition of Trypanosoma cruzi cruzaine expressed in Escherichia coli SG13009 using Z-FR-AMC as substrate by Lineweaver-Burk plot analysis
Method in brief: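 Mechanism study: eight Z-FR-AMC concentrations crossed with four inhibitor concentrations, each in triplicate, with 1.5 nM cruzain in 0.1 M sodium acetate pH 5.5, 5 mM DTT, 0.01% Triton X-100; 5 min initial rates; kinetic parameters obtained with an enzyme kinetics module.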

Chain of Cruzipain (Trypanosoma cruzi) (P25779 123-467 limits assumed): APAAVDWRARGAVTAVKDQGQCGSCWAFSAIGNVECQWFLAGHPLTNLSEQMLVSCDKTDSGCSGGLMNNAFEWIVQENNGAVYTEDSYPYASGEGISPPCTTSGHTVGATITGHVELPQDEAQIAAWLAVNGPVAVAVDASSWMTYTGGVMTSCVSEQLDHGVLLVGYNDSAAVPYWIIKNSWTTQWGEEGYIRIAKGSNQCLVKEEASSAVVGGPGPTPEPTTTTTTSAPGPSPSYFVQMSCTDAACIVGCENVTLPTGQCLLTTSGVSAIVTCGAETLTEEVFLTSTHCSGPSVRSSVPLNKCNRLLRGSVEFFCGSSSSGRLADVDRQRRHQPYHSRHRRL

Row | inhibition [1] [%] | IC50 (Cruzipain [2]) [µM] | IC50 (Trypanosoma cruzi [3]) [µM] | SMILES | further results
1 | 89 | 0.8 | 1.6 | O=C(COc1ccccc1Br)NCCc1nc2ccccc2[nH]1 | Ratio IC50 (Trypanosoma cruzi [4]): 3
2 | 25 | – | – | O=C(CCOc1ccccc1)NCCc1nc2ccccc2[nH]1 | –
3 | 84 | 5.2 | > 100 | O=C(COc1cccc2ccccc12)NCCc1nc2ccccc2[nH]1 | –
4 | 4 | – | – | Nc1ccccc1NC(=O)CCNC(=O)COc1ccccc1[N+](=O)[O-] | –
5 | 89 | 23.9 | 11.1 | C=CCCn1c(CCNC(=O)COc2ccccc2Cl)nc2ccccc21 | –
6 | 7 | – | – | O=C(CCc1ccccc1Br)NCCN1CCCCC1 | –
7 | 88 | – | – | O=C(COc1ccccc1)NCCc1nc2ccccc2[nH]1 | –
8 | 13 | – | – | Cc1cc(C)c(C#N)c(SCCNC(=O)COc2ccccc2C)n1 | –
9 | 97 | 0.62 | – | Cc1ccc2[nH]c(CCNC(=O)COc3ccc4ccccc4c3Br)nc2c1 | –
10 | 43 | – | – | Nc1ccccc1OCC(=O)NCCc1nc2ccccc2[nH]1 | –
11 | 3 | – | – | Cc1ccccc1OCC(=O)NCCN1CCCCC1 | –
12 | 22 | – | – | O=C(COc1ccc2ccccc2c1)NCCc1nc2ccccc2o1 | –
13 | 90 | 3 | 46.1 | O=C(COc1ccc2ccccc2c1)NCCc1nc2ccccc2[nH]1 | –
14 | 8 | – | – | Cc1ccccc1OCC(=O)NCCC(=O)NCc1ccccc1 | –
15 | 92 | 3 | > 100 | O=C(COc1ccccc1Cl)NCCc1nc2ccccc2[nH]1 | –
16 | 51 | 77.5 | 34.6 | O=C(CCc1ccccc1Br)NCCc1nc2ccccc2[nH]1 | –
17 | 4 | – | – | Cc1ccccc1OCC(=O)NCCC(=O)Nc1ccccc1 | –
18 | – | – | 4.8 | O=C(Cn1ccnc1[N+](=O)[O-])NCc1ccccc1 [BENZNIDAZOLE] | –
19 | 2 | – | – | Cc1ccccc1OCC(=O)NCCC(=O)Nc1ccccc1O | –

Row | inhibition [1] [%] | IC50 (Cruzipain [2]) [µM] | IC50 (Trypanosoma cruzi [3]) [µM] | SMILES | further results
20 | 51 | 8.2 | – | O=C(COc1ccc2ccccc2c1O)NCCc1nc2ccccc2[nH]1 | –
21 | 1 | – | – | O=C(COc1ccccc1Br)NCCN1CCCCC1 | –
22 | 80 | 12.7 | – | O=C(COc1ccc2ccccc2c1CO)NCCc1nc2ccccc2[nH]1 | –
23 | 93 | 0.54 | – | COc1ccc2[nH]c(CCNC(=O)COc3ccc4ccccc4c3Br)nc2c1 | –
24 | 8 | – | – | Cc1ccccc1OCCNCCc1nc2ccccc2[nH]1 | –
25 | 8 | – | – | Cc1ccccc1OCC(=O)NCCC(=O)O | –
26 | 33 | – | 2.9 | Cc1ccccc1OCC(=O)NCCc1nc2ccccc2o1 | –
27 | 93 | 13.2 | 7.9 | O=C(COc1ccccc1[N+](=O)[O-])NCCc1nc2ccccc2[nH]1 | –
28 | 5 | – | – | Cc1ccccc1OCC(=O)NCCc1c[nH]c2ccccc12 | –
29 | 84 | 9.9 | 5.3 | CC(=O)n1c(CCNC(=O)COc2ccc(Br)cc2)nc2ccccc21 | –
30 | 2 | – | – | O=C(COc1ccc2ccccc2c1Br)NCCc1c[nH]c2ccccc12 | –
31 | 14 | – | – | O=C(COc1ccc2ccccc2c1)NCCC(=O)Nc1ccccc1O | –
32 | 47 | – | – | CC(=O)n1c(CCNC(=O)COc2ccccc2[N+](=O)[O-])nc2ccccc21 | –
33 | 25 | – | – | CC(=O)Nc1ccccc1OCC(=O)NCCc1nc2ccccc2[nH]1 | –
34 | 92 | 0.21 | 16.2 | O=C(COc1ccc2ccccc2c1Br)NCCc1nc2ccccc2[nH]1 | Ki (Cruzipain [8]): 0.082 µM
35 | 90 | 0.6 | – | O=C(COc1ccc2ccccc2c1Br)NCCc1nc2cc(Cl)ccc2[nH]1 | –
36 | 80 | 13.5 | – | O=Cc1c(OCC(=O)NCCc2nc3ccccc3[nH]2)ccc2ccccc12 | –
37 | 7 | – | – | O=C(COc1ccc2ccccc2c1)NCCc1cnc[nH]1 | –

Row | SMILES | inhibition [1] [%] | IC50 (Cruzipain [2]) [µM] | IC50 (Trypanosoma cruzi [3]) [µM] | further results
38 | O=C(COc1ccccc1F)NCCc1nc2ccccc2[nH]1 | 92 | 5.3 | > 100 | Activity (Mus musculus [5]): Toxic; Activity (Mus musculus [6]): Non-toxic; Activity (Mus musculus [7]): Non-toxic
39 | Cc1ccccc1OCC(=O)NCCc1nc2ccccc2[nH]1 | 88 | 4.1 | 2.8 | Activity (Mus musculus [5]): Toxic; Activity (Mus musculus [6]): Non-toxic; Activity (Mus musculus [7]): Non-toxic
40 | O=C(CSc1ccccc1)NCCc1nc2ccccc2[nH]1 | 66 | 38.4 | > 100 | Activity (Mus musculus [5]): Toxic; Activity (Mus musculus [6]): Non-toxic; Activity (Mus musculus [7]): Non-toxic
41 | O=C(COc1ccccc1I)NCCc1nc2ccccc2[nH]1 | 96 | 1.6 | > 100 | Activity (Mus musculus [5]): Toxic; Activity (Mus musculus [6]): Non-toxic; Activity (Mus musculus [7]): Toxic
42 | N#Cc1ccccc1OCC(=O)NCCc1nc2ccccc2[nH]1 | 81 | 65.1 | 6.5 | Activity (Mus musculus [5]): Toxic; Activity (Mus musculus [6]): Non-toxic; Activity (Mus musculus [7]): Non-toxic
43 | O=C(COc1cccc(Br)c1)NCCc1nc2ccccc2[nH]1 | 96 | 0.8 | > 100 | Activity (Mus musculus [5]): Toxic; Activity (Mus musculus [6]): Non-toxic; Activity (Mus musculus [7]): Non-toxic
44 | O=C(COc1ccccc1Cl)NCCc1cnc[nH]1 | 14 | – | – | –
45 | O=C(COc1ccc(Br)cc1)NCCc1nc2ccccc2[nH]1 | 96 | 2.7 | 6.7 | Activity (Mus musculus [5]): Toxic; Activity (Mus musculus [6]): Non-toxic; Activity (Mus musculus [7]): Non-toxic
